Screening data from PubChem.
Rows were chosen to be rich in hits. Some 1.4% of all compounds tested hit in one or more screens of this group.
Cardiac RTF inh – cardiac RTF calcium desensitization | hit rate 0.12% among 340,000 | IANBD-labeled cardiac RTF, Ca2+ fluorescence | AID 493244 | P19429+P45379 | inhibition, % at 7.15 µM;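 active means inhibition above the mean inhibition of all tested compounds plus 3 SD, cut at about 17% in these data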;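 further: assay run at fixed EC70 calcium of 1.6 mM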
DDE Tn7 FP inh – disrupts Tn7 cyclic peptide binding to fibrin D-Dimer-E complex | P02675 | FP displacement of FITC-Tn7 peptide from fibrin DD(E); 0% = median of compound wells per plate | inhibition, % at 8.3 µM | hit rate 0.13% among 370,000;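 active means inhibition above the mean of compounds falling within the control limits plus 3 SD of them, cut at about 14% in these data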
Target sequence (P02675 whole entry, looked up): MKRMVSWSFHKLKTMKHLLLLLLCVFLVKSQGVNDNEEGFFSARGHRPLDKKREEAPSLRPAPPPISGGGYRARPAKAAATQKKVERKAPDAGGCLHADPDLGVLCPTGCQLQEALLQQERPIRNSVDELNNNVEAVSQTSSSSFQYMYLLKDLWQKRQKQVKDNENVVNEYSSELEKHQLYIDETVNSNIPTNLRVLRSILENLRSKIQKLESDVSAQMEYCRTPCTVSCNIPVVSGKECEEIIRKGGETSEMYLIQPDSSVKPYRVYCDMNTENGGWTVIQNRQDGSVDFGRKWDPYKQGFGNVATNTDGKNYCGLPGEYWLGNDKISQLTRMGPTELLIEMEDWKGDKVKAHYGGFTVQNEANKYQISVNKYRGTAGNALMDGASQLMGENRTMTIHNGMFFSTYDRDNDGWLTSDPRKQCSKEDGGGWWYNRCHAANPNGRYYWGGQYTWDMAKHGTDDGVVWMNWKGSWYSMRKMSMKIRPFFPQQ
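System: human fibrin DD(E); quantity: Fibrin-DD(E) at 2 µM final; also added: fluorescent Tn7 probe at 0.1 µM; compound dosing: single nominal test concentration of 8.3 µM per compound; schedule: 10 min preincubation, 3 h with tracer, room temperature; detection: fluorescence polarization of the labelled Tn7 tracer; repeats: one replicate per compound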
CRFR2-BP antag – antagonists of CRF-binding protein/CRF-R2 receptor complex; inhibition, % at 11.8 µM; HEK293 CRF-R2/CRF-BP, CRF-induced calcium fluorescence; hit rate 0.59% among 350,000; AID 588475;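 active means inhibition of the ligand-induced calcium signal above about 50% at the single tested concentration, limit read from the data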
CRFBP-R2 agonist – CRF-BP/CRF-R2 complex agonism; HEK293 CRF-R2/CRF-BP, calcium dye fluorescence (FLIPR); percent of saturating CRF peptide response; activation, % at 13.2 µM; hit rate 0.46% among 350,000; AID 588473;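 active means activation of at least 50%, plus an integration ratio under a set limit after plate pattern correction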
DDE Tn6 FP inh – DD(E)-Tn6 binding inhibition, primary FP screen | P02675 | Fibrin DD(E) TRITC-Tn6 fluorescence polarization displacement | inhibition, % at 8.3 µM | hit rate 0.21% among 370,000 | AID 720509;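 active means inhibition above a per-campaign cutoff: mean of compounds within control limits plus 3 SD, cut at about 15% in these data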
RTF Ca sens act – increases calcium sensitivity of human cardiac regulated thin filaments; P19429+P45379; IANBD-labeled TnC RTF fluorescence at EC20 calcium; 0% EC20 calcium, 100% full calcium; activation, % at 7.2 µM; hit rate 0.24% among 340,000;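 active means activation above the mean over all tested compounds plus 3 SD, cut at about 30% in these data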;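 further: rise in fluorescence read as greater calcium sensitivity of cardiac thin filaments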
Hits are given with their value; – = inactive; · = no result given; ! = not confirmed by another sample.

SMILES	Cardiac RTF inh	DDE Tn7 FP inh	CRFR2-BP antag	CRFBP-R2 agonist	DDE Tn6 FP inh	RTF Ca sens act
CN1[C@@H](Cc2ccccc2)COc2cccc(F)c2S1(=O)=O	·	–	·	·	–	·
CCN(C(=O)CCc1ccccc1)C1CCCCC1	–	–	–	–	–	–
O=c1ccc2cc3c([nH]c4ccc(Br)cc43)oc-2c1O	24.0	–	·	·	–	–
CC(Sc1nnnn1-c1ccccc1)C(=O)Nc1ccccc1-c1ccccc1 (stereo not given)	–	–	54.5	–	–	–
Cc1ccc(S(=O)(=O)Nc2ccccc2C(C(=O)OC(C)(C)C)C(=O)OC(C)(C)C)cc1	·	–	·	·	–	·
CCOC(=O)C1CCN(C(=O)c2n[nH]c(=O)c3ccccc23)CC1	–	–	91.5	–	–	–
CCOC(=O)[C@@]12CCC3=C1N(CCC3)C(=O)[C@H](CC(=O)NCCCOC)C2	·	–	·	·	–	·
CC(C)N(C(=O)COC(=O)c1cncc(Br)c1)C(C)C	–	–	104	–	–	–
COC(=O)c1sc(NC(=S)NC(=O)c2ccccc2C)nc1C	–	–	–	56	–	–
CN(C)/C=N/c1nccc(-c2cccs2)n1	–	–	–	54	–	–
CCC(C)[C@H](NC(=O)N1CCC(C)CC1)C(=O)OC (stereo not given in full)	–	–	–	–	–	44
O=C(Cn1nc(Cl)nc1Cl)Nc1ccccc1	–	–	61	–	–	–
Cc1ccc(CNCCCSc2nc(C)cc(C)n2)cc1	–	–	–	–	–	–
CCCCN1C(=O)C(CC(=O)NCCCN(C)C)CC(C(=O)N2CCCCCC2)=C1C (stereo not given)	·	–	·	·	–	·
Cc1cc2nc3s/c(=C/c4ccc(-c5ccccc5C(=O)O)o4)c(=O)n3c2cc1C	–	–	–	141.2	–	–
CC(C)(C)c1nc(CN2CCOCC2)ccc1O	–	–	–	–	–	–
O=c1c2[nH]c3ccccc3c2ncn1Cc1ccco1	–	–	–	–	–	–
O=C(O)c1ccccc1-c1ccc(/C=c2\sc3nc4cc(Br)cnc4n3c2=O)o1	54.6	·	–	157.0	·	–
CCCCCCCCCCCC1=C(O)C(=O)C=C(O)C1=O	–	·	–	62	·	–
O=c1c2ccccc2nc2n1C(CBr)CS2 (stereo not given)	–	–	–	–	–	–
CCOC(=O)C1=C(C)NC(SCC(=O)OC)=C(C#N)C1c1ccc(C(=O)OC)cc1 (stereo not given)	–	–	55!	–	–	–
CCN(CC)c1ccc(C=C2C(=O)OC3(CCCCC3)OC2=O)cc1	–	–	–	–	–	–
C=CCc1cccc(C=NNC(=O)c2ccco2)c1O	·	–	·	·	–	·
Cc1cccc(NC(=O)c2cccc([N+](=O)[O-])c2O)c1C	–	–	59	–	–	–
CSCCC(NC(=O)c1ccccc1)C(=O)N/N=C(\C)c1ccccc1 (stereo not given)	–	–	–	112	–	–
SMILES	Cardiac RTF inh	DDE Tn7 FP inh	CRFR2-BP antag	CRFBP-R2 agonist	DDE Tn6 FP inh	RTF Ca sens act
Cc1ccc(-c2[nH]nc(N)c2N=Nc2ccccc2C)cc1	–	–	–	–	–	–
CN1CCC2(CC1)Nc1nc(SCc3ccc(Cl)cc3)nn1C1=C2CN(C)CC1	–	–	86	–	–	–
Cc1ccc(OCc2nnc(SCC(=O)Nc3ccc(OCc4ccccc4)cc3)n2-c2ccc(Cl)cc2)cc1	·	–	·	·	–	·
O=C1c2ccccc2C(=O)N1c1ncc(Cc2ccc(Cl)cc2)s1	–	–	–	208	–	–
CCN1C(=O)CC(N2CCC(C(=O)N3CCOCC3)CC2)C1=O (stereo not given)	–	16	–	–	–	–
CC(C)(C)S(=O)N1Cc2cc(C(=O)NCc3ccc(Oc4ccccc4)cc3)nc(-c3cccc(-c4cc5ccccc5o4)c3)c2[C@H]1CCO (stereo not given in full)	·	–	·	·	17	·
